# Screening results from PubChem.
# Rows were chosen to be rich in hits. Some 4.6% of all compounds tested hit in one or more screens of this group.
# CHO parental Ca: ATP-evoked calcium signal inhibitors, parental CHO, primary screen, counter-screen for OX1R antagonist project, cell-based, fluorescence, Fluo-8 calcium dye | parental CHO-K1, ATP-induced calcium, Fluo-8 fluorescence | inhibition, % at 5.6 µM | actives 0.63% (n = 330,000);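 active = inhibition above that plate's mean sample inhibition plus 3 SD, cut at about 26% in these data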;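 note: 0% = ATP-challenged DMSO wells and 100% = DMSO wells without ATP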
#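 Assay system – parental CHO cells · Reagent – ATP stimulus · Detection – intracellular calcium via Fluo-8 no-wash fluorescent dye · Evaluation – percent inhibition of ATP-evoked calcium rise, normalized to controls · Controls – ATP wells versus no-ATP DMSO wells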
# TAAR1 antagonist: human TAAR1 antagonists, primary screen, Fluo-8 calcium fluorescence, CHO RD-HGA16 cells | Trace amine-associated receptor 1 (Homo sapiens), Q96RJ0 | antagonist | inhibition, % at 3 µM | actives 1.5% (n = 360,000) | AID 624466, 2012;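 active = inhibition above a per-plate cutoff, the mean inhibition of test compounds on that plate plus 3 SD, cut at about 49% in these data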;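 note: 0% = DMSO plus EC80 beta-PEA response and 100% = DMSO alone without agonist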
# Target sequence (Q96RJ0 whole entry, looked up): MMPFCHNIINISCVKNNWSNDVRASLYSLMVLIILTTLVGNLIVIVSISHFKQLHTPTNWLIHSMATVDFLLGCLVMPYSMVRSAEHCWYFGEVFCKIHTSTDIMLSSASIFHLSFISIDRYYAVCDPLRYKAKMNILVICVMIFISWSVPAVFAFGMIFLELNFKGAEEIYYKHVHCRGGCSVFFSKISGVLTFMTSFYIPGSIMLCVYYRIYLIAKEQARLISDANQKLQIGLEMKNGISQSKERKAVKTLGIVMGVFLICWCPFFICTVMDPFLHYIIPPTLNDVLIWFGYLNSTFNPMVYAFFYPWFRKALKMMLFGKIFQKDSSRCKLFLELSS
#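 test system = CHO RD-HGA16 cells bearing hTAAR1 | replication = singlicate | controls = DMSO-only wells and EC80 β-PEA-stimulated wells | reagent = EC80 β-phenethylamine stimulus | read-out basis = percent inhibition of PEA-evoked calcium signal, max/basal emission ratio | schedule = seeding 17-24 h prior, 75-min 37 °C, 30-min RT dye loading | signal = kinetic Fluo-8 calcium fluorescence measurement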
# GPR7 antagonist: GPR7 receptor antagonists, primary screen, cell-based, fluorescence, single concentration | actives 1.1% (n = 290,000) | GPR7-expressing cells, fluorescence antagonist assay | inhibition, % at 4.4 µM; in the data active = inhibition above about 16%, passing the limit was not always enough;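 note: cells stimulated with the agonist NPW; 0% = agonist with vehicle and 100% = vehicle without agonist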
# Target sequence (P48145 whole entry, looked up): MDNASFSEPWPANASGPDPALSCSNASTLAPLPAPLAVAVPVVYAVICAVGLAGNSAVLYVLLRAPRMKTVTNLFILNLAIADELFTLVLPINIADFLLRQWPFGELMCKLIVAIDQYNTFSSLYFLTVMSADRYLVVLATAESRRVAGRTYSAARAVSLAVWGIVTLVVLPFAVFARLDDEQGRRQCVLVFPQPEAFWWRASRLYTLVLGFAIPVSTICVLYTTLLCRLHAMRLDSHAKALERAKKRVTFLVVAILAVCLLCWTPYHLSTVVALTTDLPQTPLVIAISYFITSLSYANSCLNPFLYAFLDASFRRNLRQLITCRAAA
# TAAR1 ag: human TAAR1 agonists, primary screen, Fluo-8 calcium fluorescence, CHO RD-HGA16 cells; Trace amine-associated receptor 1 (Homo sapiens), Q96RJ0; vehicle wells 0%, saturating PEA agonist 100%; activation, % at 3 µM; actives 0.99% (n = 360,000); AID 624467, 2012;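 active = activation above the mean activation of all test compounds in the run plus 3 SD, cut at about 38% in these data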
#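 Repeats: no replicates (n 1) | Material: CHO-derived RD-HGA16 cells with stable Gα16 and human TAAR1 | Technique: Kinetic Fluo-8 calcium fluorescence | Schedule: 17-24 h seeding, 75 min 37 °C dye, 30 min RT | Evaluation: % activation from peak over basal fluorescence ratio, DMSO-to-PEA scaled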
# OX1R antag-1: antagonists of human orexin 1 receptor (OX1R). Orexin/Hypocretin receptor type 1 (Homo sapiens), O43613. OX1R-expressing cells, FRET antagonist read-out. inhibition, % at 6.6 µM. actives 1.8% (n = 330,000). AID 485270, 2010; in the data active = inhibition mostly above about 38%, no sharp cut-off; inactive = mostly below about 40%;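 note: 0% = agonist challenge alone and 100% = reference antagonist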
# OX1R antag-2: OX1R (HCRTR1) antagonists, primary screen, fluorescence, CHO/OX1R cells, Fluo-8 calcium, orexin A. Orexin/Hypocretin receptor type 1 (Homo sapiens), O43613. Fluo-8 calcium fluorescence. inhibition, % at 5 µM. actives 0.43% (n = 330,000). AID 434989, 2010;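 active = inhibition above its plate's threshold, mean inhibition of all tested compounds on the plate plus 3 SD, cut at about 37% in these data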;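 note: 0% = orexin A challenge wells and 100% = SB-334867-A antagonist wells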
# TAAR1 ag conf: human TAAR1 agonists, retest of hits, confirmation, Fluo-8 calcium fluorescence, CHO RD-HGA16 cells; shares compounds with TAAR1 ag; scaled: DMSO 0%, maximal phenethylamine 100%; activation, % at 3 µM; actives 82% (n = 2,400);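 active = activation above a cutoff set at the run's mean compound activation plus 3 SD, cut at about 39% in these data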
# Ga16 nonsel ag: nonselective calcium mobilization agonists, CHO-Ga16 cells, counter-screen for hTAAR1 agonist project, cell-based, fluorescence, CHO-Ga16 parental line | shares compounds with TAAR1 ag | Fluo-8 calcium fluorescence; normalized to maximal ATP response, DMSO zero | activation, % at 3 µM | actives 50% (n = 2,400) | AID 651787, 2012;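 active = activation above the run cutoff, the mean activation over all tested wells plus 3 SD, cut at about 12% in these data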;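 note: 0% = DMSO wells and 100% = maximal ATP response on the peak over basal ratio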
# TAAR1 desensitize: TAAR1 desensitization by agonist hits, confirmation, counter-screen for TAAR1 agonist project, cell-based, fluorescence, tachyphylaxis | actives 46% (n = 2,400) | CHO RD-HGA16 hTAAR1, Fluo-8 calcium, beta-PEA response inhibition | inhibition, % at 3 µM | shares compounds with TAAR1 ag | AID 651951, 2012;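 active = inhibition above the run cutoff, the mean inhibition of all test compounds plus 3 SD, cut at about 49% in these data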;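 note: beta-PEA stimulus applied at its EC80; loss of beta-PEA calcium signal after compound pretreatment read as receptor desensitization; 0% = DMSO with beta-PEA at EC80 and 100% = DMSO alone without agonist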
# Ga16 antag count: inhibition of ATP-evoked calcium response in CHO-Ga16 cells, counter-screen for TAAR1 agonist project, cell-based, fluorescence | shares compounds with TAAR1 ag | CHO-Ga16 ATP-induced calcium, Fluo-8 fluorescence | inhibition, % at 3 µM | actives 39% (n = 2,400) | AID 651952, 2012;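 active = inhibition above the plate's mean compound inhibition plus 3 SD, computed per plate, cut at about 22% in these data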;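 note: 0% = EC80 ATP with DMSO and 100% = DMSO wells without ATP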
# The depositor's hits bear a star; nt = no result given.
SMILES,CHO parental Ca,TAAR1 antagonist,GPR7 antagonist,TAAR1 ag,OX1R antag-1,OX1R antag-2,TAAR1 ag conf,Ga16 nonsel ag,TAAR1 desensitize,Ga16 antag count
C[C@H](NC(=O)/C=C/[C@H]1O[C@@H](n2ccc(=O)[nH]c2=O)[C@H](O)[C@@H]1O)C(=O)O,nt,-5,nt,1,nt,nt,nt,nt,nt,nt
CCOc1ccc(-c2c(C(=O)N/N=C/c3ccsc3)nnn2-c2nonc2N)cc1,-31,21,-16,119*,8,-53,111*,74*,23,10
COc1ccc(NC(=O)Cn2nnc(-c3ccccc3F)n2)cc1Cl,-2,38,-8,57*,13,-9,19,2,9,18
CC1CCC(C(C)C)C(OC(=O)COC(=O)c2ccc(N)cc2)C1 (configuration not stated),-2,-4,-16,2,16,-24,nt,nt,nt,nt
Cc1ccc(NC(=O)c2ccc3nsnc3c2)c(Cl)c1,-3,47,-14,57*,16,-2,15,-1,11,1
O=C(O)C1C2C=CC(C2)C1C(=O)NCCCc1ccccc1 (configuration not stated),11,28,-4,76*,4,7,80*,1,31,3
Cc1nn(C)c(C)c1N1C(=O)c2cccc3c(Br)ccc(c23)C1=O,3,9,-15,17,62,2,nt,nt,nt,nt
CC1=C(C)CS(=O)N(c2ccc(S(N)(=O)=O)cc2)C1 (configuration not stated),-8,5,1,34,19,4,nt,nt,nt,nt
CCOc1ccccc1N1CCN(Cc2cn[nH]c2-c2ccc(F)cc2)CC1,-31,-29,-17,95*,7,-42,83*,41*,22,12
C[C@H](O)[C@@H]1C(=O)N2CCc3c([nH]c4ccccc34)[C@@H]2C[C@@H]1N(C)C(=O)Nc1cc(Cl)cc(Cl)c1,nt,20,nt,4,nt,nt,nt,nt,nt,nt
CC1=C(C(=O)N(C(C)C)C(C)C)CC(CC(=O)NC2CCCCC2)C(=O)N1Cc1ccc(C(C)(C)C)cc1 (configuration not stated),nt,-12,nt,-1,nt,nt,nt,nt,nt,nt
NC(c1ccccc1)c1csc(NC(=O)Nc2cccc(Cl)c2)n1 (configuration not stated),nt,29,nt,64*,nt,nt,74*,22*,57*,36*
C[C@@H]1ON(C)[C@H]2C[C@H]3c4[nH]c5c(-c6cccc(F)c6)cccc5c4CCN3C(=O)[C@@H]12,nt,45,nt,11,nt,nt,nt,nt,nt,nt
Cc1ccc(C(=O)Nc2nc(C(N)Cc3ccc(C(F)(F)F)cc3)cs2)cc1 (configuration not stated),nt,44,nt,65*,nt,nt,52*,29*,45,43*
O=C(NCc1cccs1)c1cccn2c(=O)c3sccc3nc12,-19,-20,-2,3,20,-10,nt,nt,nt,nt
O=[N+]([O-])c1ccc(S(=O)(=O)NNC(=S)NCCc2ccccc2)cc1,-4,-23,-6,52*,27,-6,56*,3,6,7
CCSC1=NSC2=NC(=O)/C(=C\c3coc4ccccc4c3=O)C(=N)N12,59*,108*,10,252*,44,54*,204*,279*,103*,99*
CO[C@H]1CN(C)C(=O)c2ccc(NC(=O)NC(C)C)cc2OC[C@H](C)NC[C@H]1C,nt,-12,nt,7,nt,nt,nt,nt,nt,nt
CC(=O)c1ccc(OCC(O)COc2ccc(C(C)=O)cc2)cc1,-1,21,5,-1,13,-13,nt,nt,nt,nt
CCc1ccc(NC(=O)C(C)OC(=O)Cn2[nH]c(=O)c3ccccc3c2=O)cc1 (configuration not stated),nt,-7,nt,0,nt,nt,nt,nt,nt,nt
CC1(C)CC(=O)/C(=C(/O)Cc2ccccc2)C(=NCCc2ccccc2)C1,-26,-3,-4,56*,14,-40,71*,0,47,2
O=C1CCCc2c1cc(C(=O)O)c(=O)n2-c1ccccc1,8,4,-3,2,12,-11,nt,nt,nt,nt
Cc1ccc(/C=C2\SC(=S)N(CCC(=O)N3CCCCC3)C2=O)cc1,-8,3,-10,-3,9,-17,nt,nt,nt,nt
CCN(C(=O)CSc1nc2scc(-c3ccccc3)c2c(=O)n1N)C1CCS(=O)(=O)C1 (configuration not stated),nt,3,nt,4,nt,nt,nt,nt,nt,nt
Cc1ccccc1C(=O)N[C@H](C(=O)N1CCC[C@H]1C(=O)NCCc1ccccc1Cl)c1ccccc1,nt,41,nt,53*,nt,nt,75*,3,79*,11
Cc1cccc(C(=O)NNC(=S)NC(=O)c2ccccc2)c1,37*,107*,nt,169*,8,62*,133*,105*,92*,75*
Cc1ccc(C)c(NC(=S)N(C)CCc2ccccn2)c1,-5,-9,-8,45*,0,2,39*,0,-2,-1
COP(=O)(OC)c1nc(-c2cccc3ccccc23)oc1NCCc1ccccc1,-21,75*,6,74*,-2,-35,88*,8,83*,27*
CNc1ncnc2c1ncn2[C@H]1CN(CCc2ccccc2)C[C@@H](CO)O1,nt,-20,nt,21,nt,nt,nt,nt,nt,nt
